Bioassay records as filed in PubChem.
CHO parental Ca: ATP-evoked calcium signal inhibitors, parental CHO, primary screen, counter-screen for OX1R antagonist project, cell-based, fluorescence, Fluo-8 calcium dye | parental CHO-K1, ATP-induced calcium, Fluo-8 fluorescence | inhibition, % at 5.6 µM | hit rate 0.63% among 330,000;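 active means inhibition above that plate's mean sample inhibition plus 3 SD, cut at about 26% in these data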;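 further: 0% = ATP-challenged DMSO wells and 100% = DMSO wells without ATP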
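Assay system – parental CHO cells · Reagent – ATP stimulus · Detection – intracellular calcium via Fluo-8 no-wash fluorescent dye · Evaluation – percent inhibition of ATP-evoked calcium rise, normalized to controls · Controls – ATP wells versus no-ATP DMSO wells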
TAAR1 antagonist: human TAAR1 antagonists, primary screen, Fluo-8 calcium fluorescence, CHO RD-HGA16 cells; Trace amine-associated receptor 1 (Homo sapiens), Q96RJ0; antagonist; inhibition, % at 3 µM; hit rate 1.5% among 360,000;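 active means inhibition above a per-plate cutoff, the mean inhibition of test compounds on that plate plus 3 SD, cut at about 49% in these data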;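 further: 0% = DMSO plus EC80 beta-PEA response and 100% = DMSO alone without agonist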
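Test system: RD-HGA16 CHO cells with stable hTAAR1 and Gα16 / Probe or stimulus: EC80 β-phenethylamine stimulus / Times: seeding 17-24 h prior, 75-min 37 °C, 30-min RT dye loading / Detection: Fluo-8 calcium-sensitive fluorescence / Read-out basis: % inhibition scaled between DMSO and EC80 PEA controls / Repeats: singlicate, one well per test compound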
OX1R antag-1: OX1R (HCRTR1) antagonists, primary screen, fluorescence, CHO/OX1R cells, Fluo-8 calcium, orexin A | Orexin/Hypocretin receptor type 1 (Homo sapiens), O43613 | Fluo-8 calcium fluorescence | inhibition, % at 5 µM | hit rate 0.43% among 330,000 | AID 434989, 2010;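 active means inhibition above its plate's threshold, mean inhibition of all tested compounds on the plate plus 3 SD, cut at about 37% in these data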;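 further: 0% = orexin A challenge wells and 100% = SB-334867-A antagonist wells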
Target sequence (O43613 whole entry, looked up): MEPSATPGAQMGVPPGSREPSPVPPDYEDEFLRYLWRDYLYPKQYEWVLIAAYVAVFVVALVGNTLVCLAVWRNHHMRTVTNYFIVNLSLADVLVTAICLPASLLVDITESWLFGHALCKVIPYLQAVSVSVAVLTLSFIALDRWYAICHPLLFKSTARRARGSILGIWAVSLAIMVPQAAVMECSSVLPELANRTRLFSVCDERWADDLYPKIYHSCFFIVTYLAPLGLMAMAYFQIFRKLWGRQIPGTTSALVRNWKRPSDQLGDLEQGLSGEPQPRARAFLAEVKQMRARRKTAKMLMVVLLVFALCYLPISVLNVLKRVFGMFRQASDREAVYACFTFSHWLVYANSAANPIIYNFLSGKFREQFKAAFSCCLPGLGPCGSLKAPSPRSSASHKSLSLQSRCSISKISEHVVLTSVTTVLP
TAAR1 ag: human TAAR1 agonists, primary screen, Fluo-8 calcium fluorescence, CHO RD-HGA16 cells. vehicle wells 0%, saturating PEA agonist 100%. hit rate 0.99% among 360,000. Trace amine-associated receptor 1 (Homo sapiens), Q96RJ0. activation, % at 3 µM. AID 624467, 2012;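 active means activation above the mean activation of all test compounds in the run plus 3 SD, cut at about 38% in these data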
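Assay system – CHO-derived RD-HGA16 cells with stable Gα16 and human TAAR1 · Compound dosing – one-point dosing at 3 µM (nominal) · Incubation – 17-24 h seeding, 75 min 37 °C dye, 30 min RT · Measured by – kinetic Fluo-8 calcium fluorescence · Control set – DMSO vehicle as 0%, PEA at EC100 as 100% · Repeats – single well for each compound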
OX1R antag-2: antagonists of human orexin 1 receptor (OX1R); OX1R-expressing cells, FRET antagonist read-out; AID 485270, 2010; hit rate 1.8% among 330,000; inhibition, % at 6.6 µM; Orexin/Hypocretin receptor type 1 (Homo sapiens), O43613; in the data active means inhibition mostly above about 38%, no sharp cut-off; inactive means mostly below about 40%;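 further: 0% = agonist challenge alone and 100% = reference antagonist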
* = called active by the depositor; . = no result given. Shown are actives, neighbours in structure and some others; about 4% of the full set was active somewhere.

SMILES | CHO parental Ca | TAAR1 antagonist | OX1R antag-1 | TAAR1 ag | OX1R antag-2
O=C(Nc1cccc(Cl)c1)OCCOC(=O)Nc1cccc(Cl)c1 | . | 18 | . | 0 | .
COCc1cc(C)nc(SCC(=O)Nc2ccc(N3CCOCC3)cc2)c1C#N | -6 | -28 | -11 | 1 | 26
CS(=O)(=O)Nc1cccc(NC(=O)c2cccc3c(-c4ccc(F)c(F)c4)coc23)c1 | . | 64* | . | 1 | .
COc1ccc(CNC(=O)C2CCN(c3cc(C(=O)Nc4cccc(OC)c4)ccn3)CC2)cc1 | -28 | 49* | -25 | 3 | 17
COc1ccc(CNC(=O)c2c(N)[nH]c(C(=O)c3ccccc3)c2-c2ccc3ccccc3c2)cc1OC | . | 30 | . | 10 | .
C/C(=N\NC(=O)c1ccc([N+](=O)[O-])cc1)c1cccc([N+](=O)[O-])c1 | -11 | 10 | -9 | 3 | 64*
CN(Cc1ccccc1)C(=O)CCC1CCN(S(C)(=O)=O)CC1 | -15 | -7 | -20 | 1 | 8
Cc1cc2ccccn2c1C(=O)Nc1cccc(Cl)c1 | -21 | 13 | -48 | 1 | 16
COC(=O)c1cc2c(c3c4cc(F)ccc4n(S(=O)(=O)c4ccc(C)cc4)c13)C(=O)N(Cc1ccc(C(F)(F)F)cc1)C2 | . | -28 | . | 0 | .
CC(=O)Nc1cc(-c2ccccc2N(C)C)cn2c(-c3ccccc3)cnc12 | . | 40 | . | 19 | .
CCC(Oc1ccc2c(=O)c(-c3ccccc3OC)coc2c1)C(=O)OCc1ccccc1 (stereo not given) | 57* | 55* | -7 | -1 | 7
NC(=O)Cc1nc(-c2ccccc2)cs1 | -6 | 6 | -3 | 0 | 6
COCCCN1C(=O)c2ccc(C(=O)NCc3ccccn3)cc2C1=O | 3 | -15 | 6 | 1 | 39*
C[C@H](NC(=O)c1nc[nH]c1C(=O)N[C@@H](C)c1ccccc1)c1ccccc1 | -41 | 54* | -30 | 42* | 6
COCCNC(=O)C(c1ccc(O)cc1)N(Cc1cccs1)C(=O)CCC(=O)Nc1ccccn1 (stereo not given) | 0 | -2 | -6 | -1 | 33
O=C(Cn1c(=O)oc2cc(S(=O)(=O)N3CCCC3)ccc21)NC1CCCc2ccccc21 (stereo not given) | 28* | -24 | 22 | 6 | 25
Fc1ccc(NC(=S)N2CCOCC2)c(F)c1 | -10 | 2 | 1 | 0 | 5
CN(C)CCCNc1nc(-c2ccccc2)nc2ccccc12 | -28 | -18 | -16 | 4 | 23
CNC(=O)c1ccc(NC(=O)/C=C/c2cccc(F)c2)cc1 | 4 | 23 | -8 | 6 | 26
COc1cc(/C=C2\Oc3cc(O)ccc3C2=O)ccc1O | 22 | 10 | 33 | 5 | 60*
O=C(COC(=O)c1ccccc1O)Nc1ccc2ccccc2c1 | 18 | 15 | 1 | -1 | 15
CC(C)c1ccc(N=c2c([N+](=O)[O-])nn(-c3ccc4c(c3)OCCO4)n2O)cc1 | -9 | 64* | -24 | 17 | 11
CN(C)S(=O)(=O)c1ccc2c(c1)C(=O)c1cc(S(=O)(=O)N(C)C)ccc1CC2 | -9 | 12 | -6 | 9 | 4
Cc1ccccc1-c1cc2c(nn1)-c1ccccc1C2=O | -38 | -10 | -14 | 13 | 72*
COc1ccc2[nH]c3c(c2c1)CCN1C(=O)C(CC(=O)NC/C=C(\C)CCC=C(C)C)C[C@H](C(=O)N2CCCCC2)[C@@]31C (stereo not given in full) | -42 | . | 51* | . | 14
SMILES | CHO parental Ca | TAAR1 antagonist | OX1R antag-1 | TAAR1 ag | OX1R antag-2
CCOP(=O)(OCC)C(C)(C)NC(=O)c1cc([N+](=O)[O-])cc([N+](=O)[O-])c1 | -3 | -3 | 8 | 8 | 59*
CC(=O)Cn1ncc(N(C)Cc2ccccc2)c(Cl)c1=O | -3 | 3 | -16 | 8 | -1
O=C(NC(=S)NNC(=O)[C@H]1C[C@@H]1c1ccccc1)c1ccc(F)cc1 | -9 | 63* | -26 | 41* | 7
Cc1[nH]nc2c1C(c1ccccc1)N(Cc1ccccc1)C2=O (stereo not given) | . | -6 | . | 2 | .
Cc1ccc(C(=O)N/C(=C/c2ccc(-c3ccc([N+](=O)[O-])cc3)o2)C(=O)NCCCN(C)C)cc1 | 0 | -27 | -23 | 0 | 21
Cc1[nH]c2ccccc2c1CC(=O)Nc1ccc(Nc2cccnc2)c(-c2ccc(F)c(F)c2)c1 | . | 30 | . | 3 | .
COc1ccc(CCNC(=O)c2ccccc2C(=O)NCCc2ccc(OC)c(OC)c2)cc1OC | -12 | 5 | -4 | 4 | 50*
COc1ccc(CN(C)C(=O)c2cc(-c3ccccc3)nc3ccc(C)cc23)c(OC)c1OC | -15 | 63* | 10 | 4 | 63*
Cc1cccc(N2CCN(S(=O)(=O)c3ccc4c(c3)CCC(=O)N4)CC2C)c1 (stereo not given) | 40* | 18 | -7 | 10 | 27
O=C(OCc1ccccc1C(F)(F)F)c1ccc(Br)c(S(=O)(=O)N2CCOCC2)c1 | . | -6 | . | 4 | .
CCN(C(=O)COn1nnc2ccc(S(=O)(=O)N(C)C)cc21)C1CCS(=O)(=O)C1 (stereo not given) | 0 | -17 | 1 | 8 | -6
O=C(Nc1ccc(Cl)cn1)C1CCCN1S(=O)(=O)c1ccc(Cl)cc1 (stereo not given) | -31 | 4 | 37 | 10 | 64*
CO[C@@H]1[C@H](O)CC[C@]2(O)CN(c3ccccc3)[C@](C)([C@H](O)CC=C(C)C)[C@@H]12 | . | -29 | . | 6 | .
COCC1CCN(C(=O)c2cc(COc3ccc4ncccc4c3)on2)CC1 | 42* | 11 | 21 | 5 | 22
COC(=O)[C@]12C[C@H](CC(=O)N3CCC(c4ccccc4)CC3)C(=O)N(Cc3ccccc3)C1=C[C@H](C(C)(C)C)O[C@@H]2C | . | -24 | . | 0 | .
COc1ccccc1CCNC(=O)Cn1ccc2cc(S(=O)(=O)N3CCCC3)ccc21 | -3 | -11 | 19 | 4 | 55*
Cc1ccc(C)c(NC(=O)c2cc(-c3cc(C)ccc3O)n[nH]2)c1 | 32* | 13 | -20 | 0 | 26
CSC1=C(C#N)C(c2ccccc2Cl)C(C(=O)c2cccs2)C(O)(C(F)(F)F)N1 (stereo not given) | 3 | 51* | 21 | 8 | 62*
COc1ccc(-c2cc(=O)c3cccc(CC(=O)O)c3o2)cc1 | . | -5 | . | 0 | .
COc1ccccc1Cc1c(C2CCCCC2)nc2c(C)cc(Br)cn12 | . | -3 | . | -1 | .
O=C(c1cc(=O)[nH]c2ccccc12)N1CCN(Cc2ccc3c(c2)OCO3)CC1 | . | 1 | . | 4 | .
COCCNC(=O)CSc1n[nH]c(=O)n1CCc1ccccc1 | -12 | 3 | -25 | 2 | -3
